Experimental data reported in ChEMBL document CHEMBL1275547, “KHM-1, a novel plasmid-mediated metallo-beta-lactamase from a Citrobacter freundii clinical isolate” (2008).
Converted amounts (≈) assume the structure as drawn. The source made the active and inactive calls. No cut-off for these calls is given here.

Assays:
Escherichia coli [1] = experiment: Antibacterial activity against Escherichia coli JM109 harboring recombinant pKHM-1 by microdilution method; type: functional
Escherichia coli [2] = experiment: Antibacterial activity against Escherichia coli K-12 W1895 by microdilution method; type: functional
Summary of the method: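 Microdilution β-lactam MICs in E. coli K-12 W1895, the conjugation recipient. Transconjugants carrying the natural blaKHM-1 plasmid were selected on Penassay agar with rifampin (200 μg/ml) and moxalactam (16 μg/ml).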

Escherichia coli [3] = experiment: Antibacterial activity against Escherichia coli JM109 by microdilution method; type: functional
Summary of the method: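 Microdilution β-lactam susceptibility in E. coli JM109, the host strain for recombinant plasmids such as the pHSG396-based blaKHM-1 clone.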

Escherichia coli [4] = experiment: Antibacterial activity against Escherichia coli K-12 W1895 transconjugant harboring pCF243 by microdilution method; type: functional
Escherichia coli [5] = details: JM109
Escherichia coli [6] = experiment: Ratio of Kcat to Km for Escherichia coli JM109 harboring recombinant pKHM-1 Beta-lactamase KHM-1 assessed as compound hydrolysis by UV-visible spectrophotometry
Summary of the method: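 KHM-1 was purified from E. coli JM109(pKHM-1) on HiTrap Q and Superdex 200 columns, with fractions tracked by 100 μM nitrocefin hydrolysis. Protein was measured by BCA. Hydrolysis was followed spectrophotometrically in 50 mM phosphate pH 7.0 at 25°C under initial-rate conditions. Km and kcat came from Lineweaver-Burk plots as means of three independent experiments, and kcat/Km was calculated from them.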

Citrobacter freundii [7] = experiment: Antibacterial activity against Citrobacter freundii KHM243 clinical isolate by microdilution method in presence of Sulbactam; type: functional
Summary of the method: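 Broth microdilution susceptibility of C. freundii KHM243, a urinary isolate from a catheter-associated UTI patient (1997). Ampicillin was tested with sulbactam at a fixed ampicillin:sulbactam ratio of 2:1.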

Escherichia coli [8] = experiment: Antibacterial activity against Escherichia coli K-12 W1895 transconjugant harboring pCF243 by microdilution method in presence of Sulbactam; type: functional
Summary of the method: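 Broth microdilution MIC of ampicillin-sulbactam, combined at a 2:1 ampicillin:sulbactam ratio. The host is an E. coli K-12 W1895 transconjugant carrying the natural blaKHM-1 plasmid pCF243 from C. freundii KHM243, selected on Penassay broth agar with rifampin (200 μg/ml) and moxalactam.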

Escherichia coli [9] = experiment: Antibacterial activity against Escherichia coli JM109 harboring recombinant pKHM-1 by microdilution method in presence of Sulbactam; type: functional
Summary of the method: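 Broth microdilution MIC of ampicillin-sulbactam, combined at a 2:1 ampicillin:sulbactam ratio. The host is E. coli JM109 carrying pKHM-1, a recombinant pHSG396 clone of an EcoRI fragment of pCF243 bearing blaKHM-1, selected on agar with moxalactam (1 μg/ml).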

Escherichia coli [10] = experiment: Antibacterial activity against Escherichia coli K-12 W1895 by microdilution method in presence of Sulbactam; type: functional
Summary of the method: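 β-Lactam susceptibility was measured by microdilution. Ampicillin was tested combined with sulbactam at a fixed 2:1 ampicillin:sulbactam ratio. The E. coli K-12 W1895 strain served as the recipient strain in the conjugation experiments.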

Citrobacter freundii [11] = experiment: Antibacterial activity against Citrobacter freundii KHM243 clinical isolate by microdilution method; type: functional
Escherichia coli [12] = experiment: Antibacterial activity against Escherichia coli JM109 by microdilution method in presence of Sulbactam; type: functional
Summary of the method: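 Microdilution β-lactam susceptibility in E. coli JM109, the host for recombinant plasmids including the pHSG396 construct carrying blaKHM-1. Sulbactam was paired with ampicillin at a fixed 2:1 ampicillin-to-sulbactam ratio.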

Escherichia coli [13] = details: JM109; remark: listed apart in the source

Row | SMILES | MIC (Escherichia coli [1]) [µg/mL] | MIC (Escherichia coli [2]) [µg/mL] | MIC (Escherichia coli [3]) [µg/mL] | MIC (Escherichia coli [4]) [µg/mL] | Km (Escherichia coli [5]) [µM] | kcat (Escherichia coli [5]) [s⁻¹] | kcat/Km (Escherichia coli [6]) | MIC (Citrobacter freundii [7]) [µg/mL] | MIC (Escherichia coli [8]) [µg/mL] | MIC (Escherichia coli [9]) [µg/mL] | MIC (Escherichia coli [10]) [µg/mL] | MIC (Citrobacter freundii [11]) [µg/mL] | MIC (Escherichia coli [12]) [µg/mL] | Km (Escherichia coli [13]) | kcat (Escherichia coli [13])
1 | CO/N=C(\C(=O)N[C@@H]1C(=O)N2C(C(=O)[O-])=C(C[N+]3(C)CCCC3)CS[C@H]12)c1csc(N)n1 | 64 | 0.002 (≈ 0.00416 µM) | 0.004 (≈ 0.00832 µM) | > 512 | – | – | – | – | – | – | – | – | – | – | –
2 | CC1(C)S[C@@H]2[C@H](NC(=O)Cc3ccccc3)C(=O)N2[C@H]1C(=O)O | – | – | – | – | 1340 | 23 | 1.7 ×10⁴ /M/s | – | – | – | – | – | – | – | –
3 | CC1(C)S[C@@H]2[C@H](NC(=O)[C@H](N)c3ccccc3)C(=O)N2[C@H]1C(=O)O [AMPICILLIN] | 16 | 8 (≈ 22.9 µM) | 1 (≈ 2.86 µM) | 64 (≈ 183 µM) | 978 | 19 | 1.9 ×10⁴ /M/s | 64 | 64 | 16 | 1 | 256 (≈ 733 µM) | 0.5 | – | –
4 | C[C@H]1[C@H](NC(=O)/C(=N\OC(C)(C)C(=O)O)c2csc(N)n2)C(=O)N1S(=O)(=O)O [AZTREONAM] | 0.063 | 0.031 (≈ 0.0712 µM) | – | 0.063 (≈ 0.145 µM) | – | – | – | – | – | – | – | – | – | inactive | inactive
5 | NC(=O)OC[C@@H]1[C@H](NC(=O)/C(=N\OCC(=O)O)c2csc(N)n2)C(=O)N1S(=O)(=O)O [CARUMONAM] | 0.063 | 0.031 (≈ 0.0665 µM) | 0.031 (≈ 0.0665 µM) | 0.125 (≈ 0.268 µM) | – | – | – | – | – | – | – | 0.25 (≈ 0.536 µM) | – | – | –
6 | CCN1CCN(C(=O)N[C@@H](C(=O)N[C@]2(OC)C(=O)N3C(C(=O)O)=C(CSc4nnnn4C)CS[C@@H]32)[C@H](C)O)C(=O)C1=O [CEFBUPERAZONE] | 512 | 0.063 (≈ 0.1 µM) | 0.031 (≈ 0.0494 µM) | 256 (≈ 408 µM) | – | – | – | – | – | – | – | 128 (≈ 204 µM) | – | – | –
7 | CO[C@@]1(NC(=O)CSCC#N)C(=O)N2C(C(=O)O)=C(CSc3nnnn3C)CS[C@@H]21 [CEFMETAZOLE] | > 512 | 0.5 (≈ 1.06 µM) | 0.25 (≈ 0.53 µM) | 512 (≈ 1090 µM) | – | – | – | – | – | – | – | 512 (≈ 1090 µM) | – | – | –
8 | CO[C@@]1(NC(=O)CSC[C@@H](N)C(=O)O)C(=O)N2C(C(=O)O)=C(CSc3nnnn3C)CS[C@@H]21 [CEFMINOX] | 512 | 0.125 (≈ 0.241 µM) | 0.25 (≈ 0.481 µM) | > 512 | – | – | – | – | – | – | – | 512 (≈ 985 µM) | – | – | –
9 | CO/N=C(\C(=O)N[C@@H]1C(=O)N2C(C(=O)O)=C(COC(C)=O)CS[C@H]12)c1csc(N)n1 [CEFOTAXIME] | 128 | 0.008 (≈ 0.0176 µM) | 0.004 (≈ 0.00878 µM) | > 512 | 13 | 2180 | – | – | – | – | – | 64 (≈ 141 µM) | – | – | –
10 | CO[C@@]1(NC(=O)C2SC(=C(C(N)=O)C(=O)O)S2)C(=O)N2C(C(=O)O)=C(CSc3nnnn3C)CS[C@@H]21 (stereo partly specified) [CEFOTETAN] | > 512 | 0.125 (≈ 0.217 µM) | 0.031 (≈ 0.0539 µM) | 512 (≈ 889 µM) | – | – | – | – | – | – | – | 128 (≈ 222 µM) | – | – | –
11 | CO[C@@]1(NC(=O)Cc2cccs2)C(=O)N2C(C(=O)O)=C(COC(N)=O)CS[C@@H]21 [CEFOXITIN] | > 512 | 8 (≈ 18.7 µM) | 8 (≈ 18.7 µM) | > 512 | 81 | 1180 | 1.4 ×10⁷ /M/s | – | – | – | – | 512 (≈ 1200 µM) | – | – | –
12 | CO/N=C(\C(=O)N[C@@H]1C(=O)N2C(C(=O)[O-])=C(C[n+]3ccn4ncccc43)CS[C@H]12)c1nsc(N)n1 [CEFOZOPRAN] | 64 | 0.016 (≈ 0.031 µM) | 0.008 (≈ 0.0155 µM) | 256 (≈ 497 µM) | – | – | – | – | – | – | – | 16 (≈ 31 µM) | – | – | –
13 | CC(C)(O/N=C(\C(=O)N[C@@H]1C(=O)N2C(C(=O)[O-])=C(C[n+]3ccccc3)CS[C@H]12)c1csc(N)n1)C(=O)O [CEFTAZIDIME] | > 512 | 0.125 (≈ 0.229 µM) | 0.063 (≈ 0.115 µM) | > 512 | 8 | 118 | 1.5 ×10⁷ /M/s | – | – | – | – | > 512 | – | – | –
14 | CO/N=C(\C(=O)N[C@@H]1C(=O)N2C(C(=O)O)=C(COC(N)=O)CS[C@H]12)c1ccco1 [CEFUROXIME] | > 512 | 2 (≈ 4.71 µM) | 8 (≈ 18.9 µM) | > 512 | – | – | – | – | – | – | – | > 512 | – | – | –
15 | O=C(Cc1cccs1)N[C@@H]1C(=O)N2C(C(=O)[O-])=C(C[n+]3ccccc3)CS[C@H]12 [CEPHALORIDINE] | 64 | 2 (≈ 4.81 µM) | 1 (≈ 2.41 µM) | 128 (≈ 308 µM) | 4.4 | 686 | 1.6 ×10⁸ /M/s | – | – | – | – | 512 (≈ 1230 µM) | – | – | –
16 | CO[C@@]1(NC(=O)CSC(F)F)C(=O)N2C(C(=O)O)=C(CSc3nnnn3CCO)CO[C@@H]21 [FLOMOXEF] | 128 | 0.031 (≈ 0.0624 µM) | 0.031 (≈ 0.0624 µM) | 256 (≈ 516 µM) | – | – | – | – | – | – | – | 64 (≈ 129 µM) | – | – | –
17 | C[C@@H](O)[C@H]1C(=O)N2C(C(=O)O)=C(SCCNC=N)C[C@H]12 [IMIPENEM ANHYDROUS] | – | 0.063 (≈ 0.21 µM) | – | 4 (≈ 13.4 µM) | – | – | 5.6 ×10⁴ /M/s | – | – | – | – | 2 (≈ 6.68 µM) | – | – | –
18 | C[C@@H](O)[C@H]1C(=O)N2C(C(=O)O)=C(S[C@@H]3CN[C@H](C(=O)N(C)C)C3)[C@H](C)[C@H]12 [MEROPENEM] | 4 | 0.004 (≈ 0.0104 µM) | 0.004 (≈ 0.0104 µM) | 4 (≈ 10.4 µM) | 12 | 0.4 | 3.3 ×10⁴ /M/s | – | – | – | – | 4 (≈ 10.4 µM) | – | – | –
19 | CO[C@@]1(NC(=O)C(C(=O)O)c2ccc(O)cc2)C(=O)N2C(C(=O)O)=C(CSc3nnnn3C)CO[C@@H]21 (stereo partly specified) [MOXALACTAM] | > 512 | 0.063 (≈ 0.121 µM) | 0.031 (≈ 0.0596 µM) | > 512 | 71 | 2790 | 3.9 ×10⁷ /M/s | – | – | – | – | 256 (≈ 492 µM) | – | – | –
20 | CCN1CCN(C(=O)N[C@@H](C(=O)N[C@@H]2C(=O)N3[C@@H]2SC(C)(C)[C@@H]3C(=O)O)c2ccccc2)C(=O)C1=O [PIPERACILLIN] | 4 | 2 (≈ 3.86 µM) | 0.25 (≈ 0.483 µM) | 16 (≈ 30.9 µM) | – | – | – | – | – | – | – | 4 (≈ 7.73 µM) | – | – | –
